pIC50: −log10 of the molar value. The source made the active and inactive calls. No cut-off for these calls is given here.
How the values were obtained:
SH-SY5Y [1] = assay: Cytotoxicity against human SH-SY5Y cells assessed as reduction in cell viability incubated for 24 hrs by MUH reagent based spectrophotometric analysis; format: functional
SH-SY5Y [2] = assay: Cytotoxicity against human SH-SY5Y cells assessed as reduction in cell viability incubated for 48 hrs by MUH reagent based spectrophotometric analysis; format: functional
SH-SY5Y [3] = assay: Cytotoxicity against human SH-SY5Y cells assessed as reduction in cell viability incubated for 72 hrs by MUH reagent based spectrophotometric analysis; format: functional
How it was run: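 SH-SY5Y in DMEM/10% FBS seeded 0.75 × 10⁴ cells/well, after 24 h treated with 0.1–100 μM for 24, 48 or 72 h. Washed, incubated with MUH 0.01 mg/mL in PBS 30 min at 37 °C in the dark; fluorescence ex 330/em 450 nm, normalized to untreated cells. IC50 by nonlinear regression, log(inhibitor) vs normalized response.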

Histone deacetylase 2 = Histone deacetylase 2 (Homo sapiens, UniProt Q92769); assay: Inhibition of human recombinant HDAC2 using aminoluciferin-conjugated histone 4 derived acetylated lysine peptide as substrate incubated for 30 mins by bio-luminogenic assay
Histone deacetylase 2, sequence (Q92769 whole entry): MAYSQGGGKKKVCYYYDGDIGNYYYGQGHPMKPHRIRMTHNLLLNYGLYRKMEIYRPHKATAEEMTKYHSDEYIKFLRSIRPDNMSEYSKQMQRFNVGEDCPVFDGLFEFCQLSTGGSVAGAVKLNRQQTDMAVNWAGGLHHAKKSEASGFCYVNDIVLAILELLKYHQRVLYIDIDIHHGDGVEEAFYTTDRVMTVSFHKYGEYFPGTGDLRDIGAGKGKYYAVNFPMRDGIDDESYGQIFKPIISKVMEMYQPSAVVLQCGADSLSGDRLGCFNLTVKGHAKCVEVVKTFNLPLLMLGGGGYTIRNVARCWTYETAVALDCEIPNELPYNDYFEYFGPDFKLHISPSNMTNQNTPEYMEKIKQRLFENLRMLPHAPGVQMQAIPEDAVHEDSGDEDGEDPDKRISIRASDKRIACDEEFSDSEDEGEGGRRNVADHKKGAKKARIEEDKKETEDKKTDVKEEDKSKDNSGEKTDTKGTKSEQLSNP

[4] = molecular target: T1, Protein deacetylase HDAC6 (Homo sapiens, UniProt Q9UBN7); assay: Inhibition of human recombinant HDAC6 using aminoluciferin-conjugated histone 4 derived acetylated lysine peptide as substrate incubated for 30 mins by bio-luminogenic assay
T1 sequence (Q9UBN7 whole entry): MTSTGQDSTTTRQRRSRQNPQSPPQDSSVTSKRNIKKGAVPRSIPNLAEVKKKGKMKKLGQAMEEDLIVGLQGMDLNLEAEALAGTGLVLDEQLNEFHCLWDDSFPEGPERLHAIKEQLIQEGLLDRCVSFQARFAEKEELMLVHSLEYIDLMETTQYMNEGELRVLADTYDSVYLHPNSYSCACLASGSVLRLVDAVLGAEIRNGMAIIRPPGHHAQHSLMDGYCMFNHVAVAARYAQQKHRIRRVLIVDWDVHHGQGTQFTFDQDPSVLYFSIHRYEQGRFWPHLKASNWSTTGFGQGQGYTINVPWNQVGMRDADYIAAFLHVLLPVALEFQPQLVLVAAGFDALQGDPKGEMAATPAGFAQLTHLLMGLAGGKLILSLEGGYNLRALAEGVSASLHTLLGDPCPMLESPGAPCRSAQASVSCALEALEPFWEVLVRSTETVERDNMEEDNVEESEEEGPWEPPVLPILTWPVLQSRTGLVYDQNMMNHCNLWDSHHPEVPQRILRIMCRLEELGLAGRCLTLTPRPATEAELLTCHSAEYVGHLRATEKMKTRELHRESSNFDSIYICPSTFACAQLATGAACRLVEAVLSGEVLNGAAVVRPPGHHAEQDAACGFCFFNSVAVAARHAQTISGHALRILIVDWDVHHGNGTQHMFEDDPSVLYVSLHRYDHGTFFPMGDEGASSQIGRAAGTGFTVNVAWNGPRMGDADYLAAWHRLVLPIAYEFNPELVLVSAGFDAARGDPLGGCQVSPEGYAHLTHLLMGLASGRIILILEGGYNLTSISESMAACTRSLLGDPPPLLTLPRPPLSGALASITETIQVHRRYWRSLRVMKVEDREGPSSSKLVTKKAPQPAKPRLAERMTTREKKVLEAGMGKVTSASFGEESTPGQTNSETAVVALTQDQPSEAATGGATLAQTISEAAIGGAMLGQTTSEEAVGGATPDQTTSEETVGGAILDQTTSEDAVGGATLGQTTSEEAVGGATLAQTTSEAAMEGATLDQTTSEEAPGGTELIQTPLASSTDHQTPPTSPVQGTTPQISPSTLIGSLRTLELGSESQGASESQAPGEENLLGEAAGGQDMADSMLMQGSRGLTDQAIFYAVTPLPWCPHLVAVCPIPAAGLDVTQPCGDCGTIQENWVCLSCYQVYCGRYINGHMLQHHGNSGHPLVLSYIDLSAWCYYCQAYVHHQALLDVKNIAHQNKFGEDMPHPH

SH-SY5Y [5] = assay: Induction of oxidative stress in human SH-SY5Y cells assessed as increase in ROS production at 2 uM incubated for 24 hrs by DCFH-DA staining based fluorescence analysis; format: functional, cell-based
How it was run: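 SH-SY5Y plated 1 × 10⁴ cells/well, allowed 24 h to adhere, then given 2 μM compound or vehicle for 24 h. Cells PBS-washed and loaded with 10 μM DCFDA in DMEM for 30 min, washed again; fluorescence at ex 485/em 535 nm normalized to protein content (Lowry). n = 5; mean ± SD, triplicate.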

SH-SY5Y [6] = assay: Antioxidant activity in human SH-SY5Y cells assessed as protection against […]-induced oxidative stress at 2 uM pretreated for 24 hrs followed by incubation with […] for 30 mins by DCFH-DA staining based fluorescence analysis; format: functional, cell-based; details: time 24.5 hrs
How it was run: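 SH-SY5Y seeded 1 × 10⁴ cells/well, adhered 24 h, exposed to 2 μM compound or vehicle for 24 h, then loaded with 10 μM DCFDA in DMEM for 30 min; stress induced afterwards with 100 μM TBH in PBS for 30 min. Fluorescence read at ex 485/em 535 nm, normalized to Lowry protein; n = 5, triplicate.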

Neurosphere = assay: Toxicity against C57BL/6N mouse neurosphere at 25 to 50 uM measured after 7 days by bright filed microscopy; format: tissue-based; details: in vitro, 168 h
How it was run: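 Neurospheres from sub-ventricular zone of 8-month-old male C57BL/6N mice, dissociated with Accutase, plated as single cells 5 × 10³/well in suspension in EGF/FGF2/N2/B27 medium with 2.5–50 μM compound or DMSO for 7 days. Daily brightfield live imaging; sphere count and total area per image, aggregates >400 μm² only.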

[7] = molecular target: Histone deacetylase (Homo sapiens) (UniProt Q13547+O15379+Q9UBN7+Q92769+Q9UQL6+Q8WUI4+Q9BY41+Q96DB2+P56524+Q9UKV0+Q969S8); assay: Inhibition of HDAC in human SH-SY5Y cells assessed as hyperacetylation of histone H2/H3 at 5 uM incubated for 6 hrs by western blot analysis; format: cell-based
How it was run: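 SH-SY5Y seeded at 20 × 10⁴ cells/cm², after 48 h given 5 μM compound or vehicle for 6 h. Nuclei isolated, histones acid-extracted (0.4 N H2SO4, 4 °C 1 h), acetone-precipitated, run on 15% gel and blotted with anti-acetyl-lysine antibody, ECL detection; densitometry normalized to H1.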

SH-SY5Y [8] = assay: Cytotoxicity against human SH-SY5Y cells assessed as reduction in cell viability at 1 uM pretreated with antioxidant, NAC for 1 hr followed by incubation with drug for 24 hrs by MUH reagent based spectrophotometric analysis; format: functional
How it was run: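 SH-SY5Y pretreated 1 h with 2 mM NAC, then exposed to compound at 1 or 10 μM for 24 h. Viability read by MUH hydrolysis (0.01 mg/mL, 30 min, 37 °C; ex 330/em 450 nm) as percent of untreated cells; two-way ANOVA with Tukey post hoc.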

| SMILES | pIC50 (SH-SY5Y [1]) | pIC50 (SH-SY5Y [2]) | pIC50 (SH-SY5Y [3]) | pIC50 (Histone deacetylase 2) | pIC50 [4] | Activity (SH-SY5Y [5]) | Activity (SH-SY5Y [6]) | Activity (Neurosphere) | inhibition [7] | Activity (SH-SY5Y [8]) |
| --- | --- | --- | --- | --- | --- | --- | --- | --- | --- | --- |
| CC1=C(NCCCCNC(=O)CS)C(=O)c2ccccc2C1=O | < 4.00 | < 4.00 | < 4.00 | 4.60 | 4.52 | inactive | inactive | Toxic | – | – |
| CC1=C(NCc2ccc(C(=O)Nc3ccccc3N)cc2)C(=O)c2ccccc2C1=O | 5.81 | 6.11 | 6.21 | 5.68 | 5.42 | Active | inactive | – | Active | inactive |

— ChEMBL document CHEMBL5532752, “Integrating a quinone substructure into histone deacetylase inhibitors to cope with Alzheimer's disease and cancer” (RSC Med Chem, 2024)
